Source: ChEMBL document CHEMBL3751796, “Structure-Based Discovery of Novel Cyclophilin A Inhibitors for the Treatment of Hepatitis C Virus Infections” (J Med Chem, 2015)
Activity calls are given as the source filed them. No cut-off for these calls is given here.

Experiments:
[1] = species on record: Mus musculus; experiment: Inhibition of calcium-dependent calcineurin phosphatase activity in ionomycin-stimulated BALB/c mouse splenocytes assessed as reduction in dephosphorylation of R2 phosphopeptide at 1 to 10 uM preincubated for 20 hrs followed by ionomycin stimulation measured after 4 hrs
Summary of the method: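 Mouse splenocytes (2 × 10^6 cells/well) were incubated with compound for 20 h, then stimulated with 1 μg/mL ionomycin for another 4 h or left unstimulated. Calcineurin activity was measured by dephosphorylation of RII phosphopeptide using a cellular activity kit.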

[2] = tested on: Mus musculus; experiment: Toxicity in NOD/SCID mouse assessed as body weight change at 50 mg/kg, ip measured up to 14 days; type: organism-based; conditions: in vivo, 336 h
[3] = tested on: Hepatitis C virus; experiment: Antiviral activity against HCV genotype 1b Con1 infected in human Huh7.5 cells assessed as stimulation of ISG15 mRNA expression at 2 uM incubated up to 96 hrs by qRT-PCR method; type: functional, organism-based; conditions: Hepacivirus hominis, isolate Con1, Huh-7, TDE = time-dependent effect
Summary of the method: (§1)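 mRNA measured by SYBR Green qRT-PCR using the 2^−ΔΔCT method, normalized to GAPDH and expressed as fold change vs controls.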

[4] = tested on: Hepatitis C virus; experiment: Antiviral activity against HCV genotype 1b Con1 infected in human Huh7.5 cells assessed as stimulation of STAT1 mRNA expression at 2 uM incubated up to 96 hrs by qRT-PCR method; type: functional, organism-based; conditions: Hepacivirus hominis, isolate Con1, Huh-7, TDE = time-dependent effect; summary of the method: as §1
[5] = target: T1, Peptidyl-prolyl cis-trans isomerase A (Homo sapiens, UniProt P62937); experiment: Inhibition of human Cyclophilin A interaction with HCV genotype 1b Con1 NS5B in human Huh7.5 cells at 2 uM by co-immunoprecipitation assay; type: cell-based; conditions: Huh-7
Target sequence in this assay (P62937 whole entry, looked up): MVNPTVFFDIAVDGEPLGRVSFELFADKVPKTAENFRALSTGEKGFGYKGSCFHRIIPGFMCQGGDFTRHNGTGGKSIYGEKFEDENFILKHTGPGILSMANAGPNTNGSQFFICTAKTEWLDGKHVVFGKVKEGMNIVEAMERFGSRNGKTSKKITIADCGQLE

[6] = tested on: Mus musculus; experiment: Nephrotoxicity in BALB/c mouse assessed as changes in serum creatinine level at 50 mg/kg, iv for 2 weeks; type: toxicity, organism-based; conditions: in vivo, 336 h
[7] = target: T1, Peptidyl-prolyl cis-trans isomerase A; experiment: Inhibition of Cyclophilin A peptidyl-prolyl cis-trans isomerase activity (unknown origin) using Succ-Ala-Leu-Pro-Phe-p-nitroaniline as substrate by enzyme kinetic analysis
Target sequence in this assay (P62937 whole entry): as the sequence (P62937 whole entry, looked up) above

[8] = target: T1, Peptidyl-prolyl cis-trans isomerase A; experiment: Inhibition of Cyclophilin A in human Huh7.5 cells infected with HCV assessed as reduction in viral RNA replication level at 0.5 to 4 uM by luciferase reporter gene assay; type: cell-based; conditions: Huh-7
Summary of the method: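 Huh7.5 cells infected with JFH1-Luc (Renilla luciferase reporter) virus at MOI 0.004 for 5 h at 37 °C, with or without test chemicals. Renilla luciferase activity was read from cell lysates on day 3 postinfection.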
Target sequence in this assay (P62937 whole entry, looked up): as above

[9] = tested on: Hepatitis C virus; experiment: Antiviral activity against HCV genotype 1b Con1 infected in human Huh7.5 cells assessed as inhibition of NS5B expression in membrane fractions at 2 uM by Western blot analysis; type: functional, organism-based; conditions: Hepacivirus hominis, isolate Con1, Huh-7
Summary of the method: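 Con1b replicon cells treated with 2 μM. Total lysates, and a membrane fraction prepared by hypotonic buffer, dounce homogenization, 220g spin and then 68 000g for 1 h at 4 °C, analyzed by Western blot for NS5A and NS5B.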

[10] = Cytotoxicity against BALB/c mouse splenocytes assessed as reduction in cell viability at 1 to 10 uM; type: cell-based; conditions: splenocyte
[11] = tested on: Hepatitis C virus; experiment: Antiviral activity against HCV genotype 1b Con1 infected in human Huh7.5 cells assessed as stimulation of IRF9 expression at 2 uM incubated up to 96 hrs by Western blot analysis; type: functional, organism-based; conditions: Hepacivirus hominis, isolate Con1, Huh-7, TDE = time-dependent effect
[12] = tested on: Hepatitis C virus; experiment: Antiviral activity against HCV genotype 1b Con1 infected in human Huh7.5 cells expressing GFP-fused NS5A measured 72 hrs post infection by hoechst 33342 staining based confocal microscopy; type: functional, organism-based, Hepacivirus hominis; conditions: isolate Con1, Huh-7, 72 h
Summary of the method: (§2)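 Huh7 replicon cells expressing NS5A-GFP seeded at 2 × 10^3/well and left overnight, then given serially diluted compound. At 72 h, fixed in 2% PFA and nuclei stained with Hoechst 33342 (10 μg/mL). Automated confocal imaging: GFP-positive cells give activity, nuclei counts give cytotoxicity. EC50/CC50 from nonlinear regression.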

[13] = target: Peptidyl-prolyl cis-trans isomerase B (Homo sapiens, UniProt P23284); experiment: Dissociation rate to Cyclophilin B (unknown origin) by surface plasmon resonance analysis
[14] = target: T1, Peptidyl-prolyl cis-trans isomerase A; experiment: Inhibition of recombinant GST-tagged Cyclophilin A (unknown origin) interaction with HCV GST-tagged NS5B at 2 to 4 uM by GST pulldown assay
Target sequence in this assay (P62937 whole entry, looked up): as above

[15] = tested on: Hepatitis C virus; experiment: Antiviral activity against HCV genotype 1b Con1 infected in human Huh7.5 cells assessed as stimulation of STAT1 expression at 2 uM incubated up to 96 hrs by Western blot analysis; type: functional, organism-based; conditions: Hepacivirus hominis, isolate Con1, Huh-7, TDE = time-dependent effect
[16] = tested on: Hepatitis C virus; experiment: Antiviral activity against HCV genotype 1b Con1 infected in human Huh7.5 cells assessed as upregulation of IFN-alpha expression incubated up to 96 hrs by ELISA; type: functional, organism-based; conditions: Hepacivirus hominis; isolate Con1; Huh-7
Summary of the method: (§3)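 Con1b replicon cells, 2 × 10^6/well, treated with 2 μM for up to 4 days at 37 °C. Pooled culture media assayed for IL-8 and IFN-α by ELISA.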

[17] = tested on: Hepatitis C virus; experiment: Antiviral activity against HCV infected in human Huh7.5 cells assessed as inhibition of HCV-specific RNA by qRT-PCR method in presence of IFN-alpha; type: functional, organism-based; conditions: Hepacivirus hominis; Huh-7
[18] = target: T1, Peptidyl-prolyl cis-trans isomerase A; experiment: Inhibition of human Cyclophilin A interaction with HCV genotype 1b Con1 NS5A in human Huh7.5 cells at 2 uM by co-immunoprecipitation assay; type: cell-based; conditions: Huh-7
Target sequence in this assay (P62937 whole entry, looked up): as above

[19] = Cytotoxicity against HCV infected human Huh7.5 cells assessed as cell death by MTT assay in presence of ribavirin; type: cell-based; conditions: huh-7
[20] = Cytotoxicity against HCV genotype 1b Con1 infected human Huh7.5 cells expressing GFP-fused NS5A assessed as reduction in cell viability measured 72 hrs post infection by hoechst 33342 staining based confocal microscopy; parameters: species or system Huh-7; summary of the method: as §2
[21] = tested on: Hepatitis C virus; experiment: Antiviral activity against HCV genotype 1b Con1 infected in human Huh7.5 cells assessed as reduction of IL-8 level at 2 uM incubated up to 96 hrs by ELISA; type: functional, organism-based; conditions: Hepacivirus hominis, isolate Con1, Huh-7, TDE = time-dependent effect; summary of the method: as §3
[22] = tested on: Hepatitis C virus; experiment: Antiviral activity against HCV infected in human Huh7.5 cells assessed as inhibition of IL-8 level by ELISA in presence of IFN-alpha; type: functional, organism-based; conditions: Hepacivirus hominis; Huh-7
[23] = tested on: Hepatitis C virus; experiment: Antiviral activity against HCV genotype 1b Con1 infected in human Huh7 cells xenografted in immunodeficient NOD/SCID mouse assessed as inhibition of NS5A expression in liver at 50 mg/kg, ip up to 14 days by DAPI staining based confocal microscopy; type: functional, organism-based; conditions: Hepacivirus hominis, isolate Con1, Huh-7
Summary of the method: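 Replicon-engrafted NOD/SCID mice, 50 mg/kg ip for 14 days from week 6, n=5. Paraffin liver sections incubated overnight at 4 °C with anti-human hepatocyte (Hep par 1) and anti-NS5A antibodies (1:50). Alexa 488/546 secondaries 1:100 for 2 h, DAPI 5 min, then confocal imaging.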

[24] = tested on: Hepatitis C virus; experiment: Antiviral activity against HCV genotype 1b Con1 infected in human Huh7.5 cells assessed as inhibition of NS5A expression at 2 uM by DAPI staining based confocal microscopy; type: functional, organism-based; conditions: Hepacivirus hominis, isolate Con1, Huh-7
Summary of the method: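 Con1b replicon cells treated at 2 μM. Stained with Alexa red anti-NS5A and Alexa green anti-NS5B antibodies plus DAPI, then imaged by confocal microscopy for colocalization. Images representative of at least three experiments.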

[25] = Cytotoxicity against HCV infected human Huh7.5 cells assessed as cell death by MTT assay in presence of IFN-alpha; type: cell-based; conditions: huh-7

Chain of Peptidyl-prolyl cis-trans isomerase B (P23284 whole entry): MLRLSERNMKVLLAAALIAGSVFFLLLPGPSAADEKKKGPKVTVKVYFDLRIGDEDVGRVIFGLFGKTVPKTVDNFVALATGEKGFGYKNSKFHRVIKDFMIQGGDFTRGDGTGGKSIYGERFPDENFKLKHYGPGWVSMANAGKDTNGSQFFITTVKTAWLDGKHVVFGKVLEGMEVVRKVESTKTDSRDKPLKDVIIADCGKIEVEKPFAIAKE

inhibition [1]: inactive | inhibition [5]: Active | IC50 [7]: 5.5 nM | inhibition [8]: Active | EC50 [12]: 730 nM | koff [13]: 8.25 ×10⁻⁴ /s | inhibition [14]: Active | inhibition [18]: Active
SMILES: COc1cc(C(C(=O)NC2CCCCC2)N(C(=O)Cc2c[nH]c3ccccc23)c2ccc(C(C)C)cc2)cc(OC)c1OC (stereo not given)
Activity [2]: Non-toxic | Activity [3]: tde | Activity [4]: tde | Activity [6]: Non-toxic | inhibition [9]: Active | Activity [10]: Non-toxic | Activity [11]: tde | Activity [15]: tde | Activity [16]: Active | inhibition [17]: Active | Activity [19]: Non-toxic | CC50 at 72 h [20]: 12400 nM | Activity [21]: tde | inhibition [22]: Active | inhibition [23]: Active | inhibition [24]: Active | Activity [25]: Non-toxic
